# Compound activity as filed in PubChem.
# Only some compounds are listed: those with a hit (about 4.3% of all), similar ones and a draw of the others.
# STAT1 blocker: STAT1 signaling inhibitors, primary screen, cell-based, HTS, luciferase reporter; NIH 3T3 STAT1-luciferase reporter, IFN-gamma, luminescence; inhibition, % at 5.5 µM; actives 0.35% (n = 200,000); AID 920, 2007;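 active = inhibition above a set limit, the mean inhibition across all tested compounds plus 3 SD, cut at about 34% in these data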;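 note: 0% = IFN-gamma with DMSO and 100% = IFN-gamma with 300 µM nifuroxazide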
# STAT3 inh: IL-6 driven STAT3 reporter inhibitors, primary screen, U3A cells, luciferase, luminescence, MLSCN library. inhibition, % at 5.5 µM. IL-6 STAT3-luciferase reporter; host cell line lacks STAT1. actives 0.89% (n = 190,000);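 active = inhibition above the mean inhibition across all screened compounds plus 3 SD, cut at about 44% in these data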;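 note: 0% = DMSO only wells and 100% = 100 µM nifuroxazide control wells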
# STAT1 act: STAT1 signaling activators, primary screen, cell-based, HTS, luciferase reporter | NIH 3T3 STAT1-luciferase reporter, IFN-gamma, luminescence; 100% = IFN-gamma alone, no compound | activation (% of control), % at 5.5 µM | actives 2.6% (n = 200,000) | AID 932, 2007;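 active = activation above the screen-wide mean activation plus 3 SD, cut at about 130% in these data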;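 note: raw ratio to IFN-gamma control signal so 100% means no change and 0% no light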
# STAT3 activator: IL-6 driven STAT3 reporter potentiators, primary screen, U3A cells, luciferase, luminescence, MLSCN library. IL-6 STAT3-luciferase reporter; 100% = signal with IL-6 EC80 alone. activation (% of control), % at 5.6 µM. actives 0.91% (n = 190,000). AID 871, 2007;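 active = activation above the screen-wide mean of compound activation plus 3 SD, cut at about 130% in these data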;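 note: 0% = background luminescence of wells with medium and substrate only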
#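 Material: human STAT1-deficient U3A cells with stable STAT3-luciferase reporter / Probe or stimulus: IL-6 stimulus at 33 ng/mL final / Schedule: 1 h compound pre-exposure, 6 h IL-6 stimulation, 37 °C / Technique: luminescence / Read-out basis: percent of IL-6-only median luminescence / Control set: IL-6-only high control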
# Active calls of the source: *; nt = no result given.
SMILES,STAT1 blocker,STAT3 inh,STAT1 act,STAT3 activator
O=C(NNC(=O)c1sccc1-n1cccc1)Nc1ccc(F)cc1,-6,7,104,96
O=C(O)c1ccc(Cl)c(NC(=S)NC(=O)c2ccccc2[N+](=O)[O-])c1,-9,1,105,103
Cc1cccc2c(=O)c(C(=O)NCc3cccs3)c[nH]c12,-35,3,136*,101
O=C(Nc1ccc(N2CCCC2)c(Cl)c1)c1ccco1,-47,35,143*,75
CCC/C(O)=C1\C(=O)CCCC1=NCCc1c(C)[nH]c2ccc(OC)cc12,22,8,79,97
O=C(N/N=C/c1cc(Br)ccc1O)c1ccccc1Cl,-4,2,103,99
CCN(CC)c1ccc2cc(-c3nc4ccccc4n3C)c(=O)oc2c1,-40,-44,136*,145*
Cc1nc(/C=C/c2ccccc2)[nH]c(=O)c1-c1ccccc1,-32,14,129*,89
CCOC(=O)c1c(-c2ccc(OC)cc2)csc1/N=C/C1=C(O)CCCC1=O,-3,5,103,99
Cc1cc(C)cc(C(=O)Nc2ccc(N3CCN(S(C)(=O)=O)CC3)cc2)c1,0,11,98,93
CCCC(=O)Nc1ccc(Oc2ccc(NC(=O)CCC)cc2)cc1,-5,0,100,102
COc1ccc(-c2cc(=O)c3cc(C)ccc3[nH]2)cc1,-55,9,150*,90
CC(=O)OCC1=C(C(=O)O)N2C(=O)C(NC(=O)c3ccc(COc4cccc(Cl)c4Cl)o3)C2SC1 (centres undefined),1,-10,101,113
Cc1ccc(N/N=C(\C#N)C(=N)N2CCCCCC2)cc1,-41,16,136*,95
O=C(O)c1ccc(/C=N/Nc2cccc(C(F)(F)F)c2)cc1,-55,-7,149*,113
N#CCCNc1c(Cl)cc(Cl)cc1C(=O)O,2,-5,98,108
Cc1ccc(Nc2nc(-c3sc(NC(=O)c4ccco4)nc3C)cs2)cc1,-11,-34,110,135*
CCC(=O)NC(=S)Nc1ccc(-c2nc3ccccc3s2)cc1,-47,32,142*,78
NNC(=O)CCc1nc2ccccc2[nH]1,1,7,98,97
O=C(O)c1ccc(-c2nc(-c3ccc(Cl)cc3Cl)cs2)cc1,-42,-20,137*,132
Cc1cc(N2CCOCC2)ccc1/C=C1\NC(=O)N(CC(=O)Nc2ccc(F)cc2)C1=O,-35,7,131*,99
Cn1nccc1C(=O)Nc1sc2c(c1C(N)=O)CCCC2,-50,19,146*,90
Cc1cc(NC(=O)CSc2ccc(-c3nc4cc(C)c(C)cc4[nH]3)cn2)no1,-22,8,120,96
CCc1ccc(NC(=O)c2ccccc2SC)cc1,-33,7,129*,101
O=C(N/N=C/c1ccc([N+](=O)[O-])cc1)c1[nH]ncc1Br,-36,16,131*,90
SMILES,STAT1 blocker,STAT3 inh,STAT1 act,STAT3 activator
Cc1cc(O)cc(O)c1C=NCc1ccco1,2,-3,98,101
COC(=O)C(C)n1cnc2c(cnn2-c2ccc(Cl)cc2)c1=O (centres undefined),-32,8,129*,98
COc1cccc(CNC(=O)CN2C(=O)CSc3ccc(S(=O)(=O)N4CCCC4)cc32)c1,5,4,96,102
COC(=O)CCC(=O)COc1ccc(OC)cc1C#N,-33,-12,130*,113
COc1ccc(S(=O)(=O)N2CCCC2C(=O)n2nc(C)cc2C)cc1 (centres undefined),-1,4,100,100
Oc1oc(-c2ccccc2)nc1C=Nc1ccccc1,-35,18,132*,87
COc1ccc(NC(=S)NC2CCCCC2)cn1,-7,2,106,105
Fc1ccc(-c2cnn3c(-c4ccncc4)ccnc23)cc1,-54,37,148*,74
CCCOc1ccc([N+](=O)[O-])c(N)c1,5,-1,95,99
COc1ccc(NC(=O)c2cccs2)cc1,-40,2,140*,102
O=C(CSc1nnc2ccccn12)Nc1ccc2c(c1)OCCO2,-45,0,139*,104
COc1ccccc1C(=O)NNC(=O)c1sccc1-n1cccc1,-4,-16,103,114
CCC(C)NC(=O)CC(NS(=O)(=O)c1ccc(NC(C)=O)cc1)C(C)C (centres undefined),-1,11,100,96
O=c1[nH][nH]c(C(F)(F)F)c1C=NCc1cccs1,2,-10,97,110
O=C(Nc1ccc(N2CCOCC2)c(Cl)c1)c1ccc(Br)o1,-43,3,140*,101
Cc1cccc(-n2ncc3c(N4CCCc5ccccc54)ncnc32)c1,-44,-2,141*,99
Cc1nn(-c2ccccc2)c(N)c1C(O)(CSc1nccn1C)C(F)(F)F (centres undefined),-5,-14,105,110
N/C(=N\OC(=O)c1ccc(Br)o1)c1ccccn1,-24,9,119,96
Cn1c(O)c(N=NC(=O)c2ccccc2O)c2ccccc21,-34,-24,130*,125
COc1ccc(NC(=O)c2ccccn2)cc1,27,77*,84,34
CCOC(=O)C1=C(C)NC(SCC(=O)Nc2cc(C)on2)=C(C#N)C1c1cccs1 (centres undefined),51*,18,62,86
Cc1scc(C(=O)N/N=C/c2ccc(OC(C)C)cc2)c1C,-7,-2,106,107
O=C(CN1C(=O)CCC1=O)Nc1nc(-c2nc3ccccc3s2)cs1,-32,0,131*,100
COc1ccc(C(=O)Nc2ccc(Cl)cn2)cc1Cl,-43,9,140*,95
CCC(C)N(C(=O)COc1ccc(NC(C)=O)cc1)C1CCS(=O)(=O)C1 (centres undefined),-4,-4,103,105
SMILES,STAT1 blocker,STAT3 inh,STAT1 act,STAT3 activator
CC1CCCC(C)N1C(=O)CSc1nnc(-c2cccs2)o1 (centres undefined),-51,2,147*,101
CCc1ccccc1NC(=O)c1cnc2n(c1=O)CCS2,-13,13,112,93
O=C(c1ccc(N2CCOCC2)cc1[N+](=O)[O-])N1CCOCC1,-2,8,101,102
COc1ccccc1-c1nnc(SCC(=O)NCc2cccs2)n1N,9,6,91,97
CS(=O)(=O)c1nc2c(cc1C#N)CCCC2,2,-5,95,108
Cc1cc(C(=O)CN2CCC(C)CC2)c(C)n1-c1ccccc1F,-39,30,135*,72
COc1ccc(C2=C(C#N)C(=O)OC2)cc1,36*,6,68,97
